The results in this text go back to ChEMBL document CHEMBL1134546, “Structure-based design, synthesis, and biological evaluation of conformationally restricted novel 2-alkylthio-6-[1-(2,6-difluorophenyl)alkyl]-3,4-dihydro-5-alkylpyrimidin-4(3H)-ones as non-nucleoside inhibitors of HIV-1 reverse transcriptase” (J Med Chem, 2001).

Some results are limits rather than exact numbers.

In assay [1] the test system is Human immunodeficiency virus 1. Nature of the assay: Anti-HIV-1 activity determined as dose required to reduce p24 antigen levels. It counts as functional.
In assay [2] the test system is Human immunodeficiency virus 1. Nature of the assay: Effective concentration against HIV-1 induced cytopathogenicity in MT-4 cells. It counts as functional, organism-based, MT4. In short, it runs like this: (§1)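 MT-4 cells (1 × 10⁴/well) incubated with serial compound dilutions (200 mM DMSO stock diluted in medium), with or without HIV-1 IIIB (100 CCID₅₀/well), 4 days at 37 °C in RPMI 1640 with 10% FCS. Viable cells counted by MTT. CC₅₀ from mock-infected cells and EC₅₀ as 50% protection from virus-induced cytopathicity, run in parallel. Mean of at least two experiments.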

Assay [3] deals with MT4. Nature of the assay: CC50/EC50 ratio of the compound. It counts as functional. Summed up:
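Selectivity index, calculated as CC₅₀/EC₅₀. Both values come from the parallel MTT readout in mock-infected and HIV-1 IIIB-infected MT-4 cells (4-day incubation at 37 °C).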

Assay [4] relates to MT4. Nature of the assay: Cytotoxicity against MT-4 cells. It counts as functional, Homo sapiens. Summed up: as §1
For assay [5], the target named is Human immunodeficiency virus type 1 reverse transcriptase (Human immunodeficiency virus 1, UniProt Q72547). Nature of the assay: Inhibitory activity against HIV-1 recombinant reverse transcriptase.
The mark [6] stands for this setting: Human immunodeficiency virus 1, MT4.

For the compound `CC(C)Sc1nc(Cc2c(F)cccc2F)cc(=O)[nH]1`, in assay [1], the EC90 (as a rule, the concentration at which the effect reaches the 90% level) came out at 42 nM; the EC99 (commonly the concentration needed for an effect of 99%) came out at 0.083 µM; the EC99.9 stood at 0.19 µM. Besides, the 50% effective concentration (EC50) (commonly the concentration at which the effect is half-maximal) in assay [2] (setting [6]) came to 50 nM. In assay [3], the Selectivity index is on record as >4000.
On to `CC(C)CSc1nc(O)cc(C(C)c2c(F)cccc2F)n1` (stereo not given), for which it took 50 nM to reach a half-maximal effect in assay [2] (setting [6]) (EC50). Also, in assay [4] (Homo sapiens, MT4), the CC50 (usually the concentration giving 50% cytotoxicity) was > 200000 nM. The Selectivity index in assay [3] is recorded as >4000.
Compound `CCC(c1ccccc1)c1cc(O)nc(SC(C)C)n1` (stereo not given) had an EC50 in assay [2] (setting [6]) of 800 nM. The CC50 in assay [4] (Homo sapiens, MT4) is 200000 nM. In assay [5], the IC50 (as a rule, the concentration needed to halve the response being measured) stood at 2300 nM. In addition, in assay [3], the Selectivity index turned out to be 250.
As to `CC(c1cc(=O)[nH]c(SC2CCCC2)n1)c1c(F)cccc1F` (stereo not given), in assay [1], it took 15 nM to reach the 90% level (EC90), the EC99 amounted to 0.035 µM and the EC99.9 is 0.09 µM. The same compound came in with an EC50 in assay [2] (setting [6]) of 30 nM. The CC50 in assay [4] (Homo sapiens, MT4) was > 200000 nM. Besides, the half-inhibitory concentration (IC50) in assay [5] came to 50 nM. Besides, in assay [3], the Selectivity index was >6666.
`CCC(c1ccccc1)c1cc(O)nc(SC2CCCCC2)n1` (stereo not given): in assay [2] (setting [6]), the EC50 is 1300 nM. The cytotoxic concentration (CC50) in assay [4] (Homo sapiens, MT4) was > 200000 nM. Also, the IC50 in assay [5] worked out at 3700 nM. In addition, the Selectivity index in assay [3] is reported as >154.
For `CC(c1cc(O)nc(SC2CCCC2)n1)c1cccc2ccccc12` (stereo not given) the same measures were 500 nM, 93000 nM, 400 nM and 186.
Take `Cc1c(Cc2c(F)cccc2F)nc(SC(C)C)[nH]c1=O`: in assay [1], it took 26 nM to reach the 90% level (EC90), the EC99 worked out at 0.065 µM and the EC99.9 is 0.15 µM. Also, the EC50 in assay [2] (setting [6]) was 50 nM. The Selectivity index in assay [3] was >4000.
Compound `CC(c1cc(O)nc(SC2CCCCC2)n1)c1cccc2ccccc12` (stereo not given) displayed an EC50 in assay [2] (setting [6]) of 140 nM. The compound further showed a CC50 in assay [4] (Homo sapiens, MT4) of 45000 nM. The IC50 in assay [5] came to 2600 nM. Besides, the Selectivity index in assay [3] amounted to 321.4.
The like results for `Cc1c(O)nc(SC(C)C)nc1C(C)c1c(F)cccc1F` (stereo not given) were, in that order, 7 nM, > 200000 nM, 19 nM and >28570.
With `Cc1c(C(C)c2c(F)cccc2F)nc(SC2CCCC2)[nH]c1=O` (stereo in doubt; [-]3w), a half-maximal response in assay [2] (mt4) (EC50) required 70 nM. Further, the cytotoxic concentration (CC50) in assay [4] worked out at 200000 nM. For the same compound, the IC50 in assay [5] came out at 1000 nM. Also, the Selectivity index in assay [3] was >286.
As for `CCC(c1ccccc1)c1cc(O)nc(SC2CCCC2)n1` (stereo not given), the 50% effective concentration (EC50) in assay [2] (setting [6]) was determined as 1000 nM. The CC50 in assay [4] (Homo sapiens, MT4) was > 200000 nM. In addition, in assay [5], the IC50 is > 10000 nM. Besides, the Selectivity index in assay [3] was >200.
For the compound `Cc1c(O)nc(SC2CCCCC2)nc1C(C)c1c(F)cccc1F` (stereo not given), a half-maximal response in assay [2] (setting [6]) (EC50) required 18 nM. The CC50 in assay [4] (Homo sapiens, MT4) is > 200000 nM. Also, in assay [3], the Selectivity index was >11111.
In assay [1], `CCOCn1c(Cc2ccccc2)c(C(C)C)c(=O)[nH]c1=O` [EMIVIRINE] had a 90% effect concentration (EC90) of 14 nM, a concentration for an effect of 99% (EC99) of 0.041 µM and an EC99.9 of 0.082 µM. The compound further yielded an EC50 in assay [2] (setting [6]) of 30 nM. The Selectivity index in assay [3] came out at 6666.
Consider `CCC(C)Sc1nc(O)cc(Cc2c(F)cccc2F)n1` (stereo not given), for which a half-maximal response in assay [2] (setting [6]) (EC50) required 40 nM. The Selectivity index in assay [3] is listed as >5000.
In turn, `CSc1nc(O)cc(C(C)c2c(F)cccc2F)n1` (stereo not given) yielded an EC50 in assay [2] (setting [6]) of 180 nM. Besides, the midpoint of cytotoxicity in assay [4] (Homo sapiens, MT4), the CC50, lay at 20800 nM. The IC50 in assay [5] was found to be 200 nM. Besides, in assay [3], the Selectivity index turned out to be 115.
Compound `CC(c1cc(O)nc(SC2CCCCC2)n1)c1c(Cl)cccc1Cl` (stereo not given) came in with an EC50 in assay [2] (setting [6]) of 2900 nM. For the same compound, the CC50 in assay [4] (Homo sapiens, MT4) was > 200000 nM. Moreover, in assay [3], the Selectivity index was >69.
The like results for `CC(c1ccccc1)c1cc(O)nc(SC2CCCCC2)n1` (stereo not given) were, in that order, 600 nM, 149000 nM and 248.
For `CC(c1cc(O)nc(SC2CCCCC2)n1)c1c(F)cccc1F` (stereo not given) the same measures were 160 nM, > 200000 nM and >1250.
In assay [2] (setting [6]), `CC(c1ccccc1)c1cc(O)nc(SC2CCCC2)n1` (stereo not given) yielded an EC50 of 600 nM. In assay [4] (Homo sapiens, MT4), this compound yielded a CC50 of 159000 nM. In addition, the IC50 in assay [5] turned out to be 2100 nM. Moreover, the Selectivity index in assay [3] amounted to 333.
In assay [1], `CCC(c1cc(O)nc(SC(C)C)n1)c1c(F)cccc1F` (stereo not given) returned an EC90 of 15 nM, an EC99 of 0.035 µM and an EC99.9 of 0.09 µM. In addition, the EC50 in assay [2] (setting [6]) was determined as 80 nM. The same compound showed a CC50 in assay [4] (Homo sapiens, MT4) of 70000 nM. Moreover, the Selectivity index in assay [3] turned out to be 875.
Compound `CCC(C)Sc1nc(O)c(C)c(Cc2c(F)cccc2F)n1` (stereo not given) had an EC50 in assay [2] (setting [6]) of 50 nM. The CC50 in assay [4] (Homo sapiens, MT4) was > 200000 nM. Moreover, the Selectivity index in assay [3] is listed as >4000.
On to `Cc1c(C(C)c2c(F)cccc2F)nc(SC2CCCC2)[nH]c1=O` (stereo in doubt; 3w), for which, in assay [1], the EC90 was 6 nM, the concentration for an effect of 99% (EC99) turned out to be 0.015 µM and the EC99.9 was 0.033 µM. The EC50 in assay [2] (mt4) came to 6 nM. Besides, the IC50 in assay [5] is 5 nM. For the same compound, the Selectivity index in assay [3] is on record as >33333.
